# In ChEMBL document CHEMBL2021801, “Thienopyridine ureas as dual inhibitors of the VEGF and Aurora kinase families” (Bioorg Med Chem Lett, 2012):
# Active and inactive are the calls of the source. The rule behind the calls is not given here.
# What was measured:
# [1] = Clearance in CD1 (ICR) mouse at 3 mg/kg, iv; assay type: ADME, organism-based; parameters: dose 3 mg/kg, route intravenous; settings: in vivo
# [2] = Half life in CD1 (ICR) mouse at 3 mg/kg, iv; assay type: ADME, organism-based; parameters: dose 3 mg/kg, route intravenous; settings: in vivo
# [3] = AUC in CD1 (ICR) mouse at 10 mg/kg, po; assay type: ADME, organism-based; parameters: dose 10 mg/kg, route oral; settings: plasma
# Mus musculus [4] = assay: In vivo inhibition of KDR in mouse assessed as estradiol-induced uterine edema up to 30 mg/kg, po; assay type: functional, organism-based; parameters: dose 30 mg/kg
# Method in brief: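 Estradiol-induced uterine edema model in mice, a readout of acute in vivo KDR activity. Compound is given orally and ED50 is reported in mg/kg po. Procedure follows the cited reference.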
# [5] = Volume of distribution in CD1 (ICR) mouse at 3 mg/kg, iv; assay type: ADME, organism-based; parameters: dose 3 mg/kg, route intravenous; settings: in vivo
# [6] = Oral bioavailability in CD1 (ICR) mouse at 10 mg/kg; assay type: ADME, organism-based; settings: in vivo
# Aurora kinase B [7] = biological target: T1, Aurora kinase B (Homo sapiens, UniProt Q96GD4); settings: NCI-H1229
# [8] = biological target: T2, Vascular endothelial growth factor receptor 2 (Homo sapiens, UniProt P35968); assay: Inhibition of KDR using 1 mM ATP by HTRF assay
# Aurora kinase B [9] = biological target: T1, Aurora kinase B; assay: Inhibition of Aurora B using 1 mM ATP by HTRF assay
# [10] = biological target: T2, Vascular endothelial growth factor receptor 2; assay: Inhibition of human KDR phosphorylation expressed in mouse NIH3T3 cells; assay type: cell-based
# Mus musculus [11] = assay: In vivo inhibition of KDR in po dosed mouse assessed as estradiol-induced uterine edema; assay type: functional
# Cytochrome P450 3A4 [12] = biological target: T3, Cytochrome P450 3A4 (Homo sapiens, UniProt P08684); assay: Inhibition of CYP3A4 up to 10 uM; assay type: ADME
# HT-1080 = assay: Antitumor activity against human HT1080 cells xenografted in mouse assessed as tumor growth inhibition at 10 mg/kg, po qd; assay type: functional; settings: read-out: GI
# Cytochrome P450 3A4 [13] = biological target: T3, Cytochrome P450 3A4; assay: Inhibition of CYP3A4 preincubated for 15 mins; assay type: ADME
# Cytochrome P450 3A4 [14] = biological target: T3, Cytochrome P450 3A4; assay: Inhibition of CYP3A4; assay type: ADME
# T3 sequence (P08684 whole entry): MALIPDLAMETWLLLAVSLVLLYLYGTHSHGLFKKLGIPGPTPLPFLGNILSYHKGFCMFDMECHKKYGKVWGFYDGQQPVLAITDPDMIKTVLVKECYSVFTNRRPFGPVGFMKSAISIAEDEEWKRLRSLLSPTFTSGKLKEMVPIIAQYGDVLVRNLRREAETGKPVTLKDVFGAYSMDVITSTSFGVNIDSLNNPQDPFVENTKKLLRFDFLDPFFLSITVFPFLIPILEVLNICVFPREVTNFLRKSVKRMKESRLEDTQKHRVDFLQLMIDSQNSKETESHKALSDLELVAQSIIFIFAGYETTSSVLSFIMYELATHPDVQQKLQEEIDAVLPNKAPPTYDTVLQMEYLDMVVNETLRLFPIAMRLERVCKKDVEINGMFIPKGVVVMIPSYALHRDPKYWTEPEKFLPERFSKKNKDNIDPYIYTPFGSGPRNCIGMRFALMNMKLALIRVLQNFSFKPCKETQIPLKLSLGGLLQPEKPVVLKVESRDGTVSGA
# T1 sequence (Q96GD4 whole entry): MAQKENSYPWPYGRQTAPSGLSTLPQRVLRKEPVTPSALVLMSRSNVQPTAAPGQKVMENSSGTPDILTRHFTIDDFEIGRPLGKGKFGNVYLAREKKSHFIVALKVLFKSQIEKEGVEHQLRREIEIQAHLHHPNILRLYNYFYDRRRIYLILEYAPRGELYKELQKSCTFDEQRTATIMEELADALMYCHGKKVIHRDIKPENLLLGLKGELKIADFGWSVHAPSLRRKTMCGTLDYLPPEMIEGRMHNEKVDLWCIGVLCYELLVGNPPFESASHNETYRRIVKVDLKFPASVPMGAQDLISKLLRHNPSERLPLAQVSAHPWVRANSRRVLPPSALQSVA
# T2 sequence (P35968 whole entry): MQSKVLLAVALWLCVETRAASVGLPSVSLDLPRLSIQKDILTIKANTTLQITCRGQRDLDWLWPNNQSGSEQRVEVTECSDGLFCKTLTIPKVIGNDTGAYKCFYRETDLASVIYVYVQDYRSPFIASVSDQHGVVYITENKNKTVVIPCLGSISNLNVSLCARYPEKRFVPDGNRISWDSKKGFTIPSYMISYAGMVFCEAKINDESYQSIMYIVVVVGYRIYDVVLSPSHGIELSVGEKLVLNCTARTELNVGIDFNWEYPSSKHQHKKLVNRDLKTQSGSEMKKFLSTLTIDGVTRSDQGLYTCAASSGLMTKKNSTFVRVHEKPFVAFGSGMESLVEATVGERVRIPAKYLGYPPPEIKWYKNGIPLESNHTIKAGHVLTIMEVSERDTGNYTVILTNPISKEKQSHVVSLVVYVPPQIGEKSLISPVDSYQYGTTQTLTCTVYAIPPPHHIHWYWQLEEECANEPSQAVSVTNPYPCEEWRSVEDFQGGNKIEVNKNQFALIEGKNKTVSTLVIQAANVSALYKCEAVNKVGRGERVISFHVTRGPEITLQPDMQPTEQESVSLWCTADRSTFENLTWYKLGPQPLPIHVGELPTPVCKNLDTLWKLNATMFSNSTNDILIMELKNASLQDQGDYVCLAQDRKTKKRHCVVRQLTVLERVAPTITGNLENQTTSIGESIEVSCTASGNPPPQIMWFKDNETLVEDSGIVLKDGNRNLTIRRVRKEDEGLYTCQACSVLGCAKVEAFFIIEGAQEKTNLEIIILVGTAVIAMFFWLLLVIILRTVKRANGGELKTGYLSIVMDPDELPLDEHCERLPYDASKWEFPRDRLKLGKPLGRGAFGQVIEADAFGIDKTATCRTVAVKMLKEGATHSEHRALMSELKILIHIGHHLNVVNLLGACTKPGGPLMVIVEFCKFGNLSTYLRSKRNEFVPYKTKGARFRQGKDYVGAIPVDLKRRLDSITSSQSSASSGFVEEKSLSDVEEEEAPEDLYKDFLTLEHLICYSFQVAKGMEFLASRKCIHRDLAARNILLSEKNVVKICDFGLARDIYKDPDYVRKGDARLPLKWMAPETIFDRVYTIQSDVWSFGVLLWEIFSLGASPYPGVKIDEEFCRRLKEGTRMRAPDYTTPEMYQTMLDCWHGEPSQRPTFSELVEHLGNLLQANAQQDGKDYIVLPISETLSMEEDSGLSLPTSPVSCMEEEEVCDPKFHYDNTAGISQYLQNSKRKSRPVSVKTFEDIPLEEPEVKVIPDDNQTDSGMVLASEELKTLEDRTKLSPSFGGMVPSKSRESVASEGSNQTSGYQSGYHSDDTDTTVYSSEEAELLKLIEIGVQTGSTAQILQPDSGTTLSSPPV
Structure (SMILES),EC15 (Aurora kinase B [7]),IC50 [8],IC50 (Aurora kinase B [9]),ED50 (Mus musculus [11]),also measured
Cc1cccc(NC(=O)Nc2ccc(-c3csc4ccnc(N)c34)cc2)c1,4140 nM,–,–,–,clearance [1]: 66.7 mL/min/kg; half-life [2]: 0.3 h; AUC [3]: 450 ng·h/mL; Activity (Mus musculus [4]): inactive; Vd [5]: 1.7 L/kg; bioavailability [6]: 18%
CC(C)CCn1cc(-c2cnc(N)c3c(-c4ccc(NC(=O)Nc5cccc(F)c5)cc4)csc23)cn1,–,25 nM,529 nM,–,–
Nc1ncc(-c2cnn(CCCN3CC[C@@H](O)C3)c2)c2scc(-c3ccc(NC(=O)Nc4cccc(F)c4)cc3)c12,< 1 nM,2 nM,2 nM,–,–
Cc1cccc(NC(=O)Nc2ccc(-c3csc4c(-c5cn[nH]c5)cnc(N)c34)cc2)c1,31 nM,–,8 nM,–,–
Cc1cccc(NC(=O)Nc2ccc(-c3csc4c(-c5ccoc5)cnc(N)c34)cc2)c1,> 300 nM,8 nM,100 nM,–,IC50 [10]: 14 nM
CC(C)Cn1cc(-c2cnc(N)c3c(-c4ccc(NC(=O)Nc5cccc(F)c5)cc4)csc23)cn1,355 nM,25 nM,177 nM,1.1 mg/kg,–
Cc1ccc(NC(=O)Nc2ccc(-c3csc4c(-c5cnn(C)c5)cnc(N)c34)cc2)cc1,64 nM,–,50 nM,1 mg/kg,–
CCCn1cc(-c2cnc(N)c3c(-c4ccc(NC(=O)Nc5cccc(F)c5)cc4)csc23)cn1,4 nM,–,31 nM,1.5 mg/kg,clearance [1]: 16.7 mL/min/kg; half-life [2]: 0.8 h; AUC [3]: 5260 ng·h/mL; inhibition (INH) (Cytochrome P450 3A4 [12]): < 20%; Vd [5]: 1.2 L/kg; bioavailability [6]: 52%; inhibition in vivo at 10 mg/kg (HT-1080): > 70%
Cn1cc(-c2cnc(N)c3c(-c4ccc(NC(=O)Nc5cccc(F)c5)cc4)csc23)cn1,6 nM,–,9 nM,0.3 mg/kg,clearance [1]: 3.33 mL/min/kg; half-life [2]: 3.6 h; AUC [3]: 44000 ng·h/mL; IC50 (Cytochrome P450 3A4 [13]): 2700 nM; IC50 (Cytochrome P450 3A4 [14]): 7900 nM; Vd [5]: 0.9 L/kg; bioavailability [6]: 78%; inhibition in vivo at 10 mg/kg (HT-1080): > 70%
Cn1cc(-c2cnc(N)c3c(-c4ccc(NC(=O)Nc5ccc(Cl)cc5)cc4)csc23)cn1,27 nM,8 nM,48 nM,0.3 mg/kg,–
Cc1cccc(NC(=O)Nc2ccc(-c3csc4c(-c5cc[nH]c5)cnc(N)c34)cc2)c1,389 nM,4 nM,68 nM,–,IC50 [10]: 1 nM
Cn1cc(-c2cnc(N)c3c(-c4ccc(NC(=O)Nc5ccccc5)cc4)csc23)cn1,9 nM,3 nM,6 nM,0.3 mg/kg,–
Cc1cccc(NC(=O)Nc2ccc(-c3csc4c(-c5cc[nH]n5)cnc(N)c34)cc2)c1,161 nM,6 nM,66 nM,–,IC50 [10]: 3 nM
Cc1cccc(NC(=O)Nc2ccc(-c3csc4c(-c5ccccc5)cnc(N)c34)cc2)c1,–,–,3280 nM,–,–
Cc1cccc(NC(=O)Nc2ccc(-c3csc4c(-c5cnn(C)c5)cnc(N)c34)cc2)c1,55 nM,–,–,1 mg/kg,clearance [1]: 18.3 mL/min/kg; half-life [2]: 1.5 h; AUC [3]: 5640 ng·h/mL; Vd [5]: 2.3 L/kg; bioavailability [6]: 59%; inhibition in vivo at 10 mg/kg (HT-1080): > 70%
